Series [1] deals with T1, 5'-nucleotidase (Homo sapiens, UniProt P21589). Kind of series: Inhibition of CD73 in human MDA-MB-231 cells incubated for 30 mins by anti-CD73 antibody and alexa flour 633 staining based confocal microscopy analysis. Type of series: cell-based. In short, it runs like this: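 MDA-MB-231 cells grown on cover slips were stained with rabbit anti-human CD73 antibody (h5NT-1L), then incubated with Alexa Fluor 633 goat anti-rabbit IgG secondary together with the fluorescein-labelled CD73 inhibitor. Nuclei were counterstained with DAPI. Cell-surface CD73 and probe binding were imaged by confocal microscopy.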

A further series concerns MDA-MB-231. Nature of the series: Cytotoxicity against human MDA-MB-231 cells assessed as reduction in cell growth at 10000 nM incubated for 24 hrs by FACS analysis. Type of series: cell-based. Conditions: mda-mb-231, 24 h, 10 µM. (Flow cytometry measures light scatter and fluorescence of single cells or particles in a stream.)
The subject of another series is A549. Nature of the series: Cytotoxicity against human A549 cells assessed as reduction in cell growth at 1000 nM incubated for 48 hrs by CCK8 assay. The format is cell-based. Conditions: a549, 48 h, 1 µM. For orientation: Tetrazolium dyes change colour on reduction, which living cells bring about.
For a further series, the system named is Retina. Kind of series: Effect on C57BL/6 mouse retina with CD73-/- deficient incubated for 1 hr by microscopic analysis. Type of series: ADME, tissue-based. Summed up: (§1)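 Eyeballs enucleated from wild-type and CD73 knockout mice (targeted gene disruption). Free-floating vibratome-cut eye sections costained with rabbit anti-rat CD73 and chicken anti-vimentin antibodies. Then incubated with fluorochrome-conjugated second-stage antibodies together with fluorescein-labeled inhibitor. Nuclei counterstained with DAPI; read by immunofluorescence microscopy.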

Series [2] addresses T2, 5'-nucleotidase (Mus musculus) (UniProt Q61503).
T2 sequence (whole entry): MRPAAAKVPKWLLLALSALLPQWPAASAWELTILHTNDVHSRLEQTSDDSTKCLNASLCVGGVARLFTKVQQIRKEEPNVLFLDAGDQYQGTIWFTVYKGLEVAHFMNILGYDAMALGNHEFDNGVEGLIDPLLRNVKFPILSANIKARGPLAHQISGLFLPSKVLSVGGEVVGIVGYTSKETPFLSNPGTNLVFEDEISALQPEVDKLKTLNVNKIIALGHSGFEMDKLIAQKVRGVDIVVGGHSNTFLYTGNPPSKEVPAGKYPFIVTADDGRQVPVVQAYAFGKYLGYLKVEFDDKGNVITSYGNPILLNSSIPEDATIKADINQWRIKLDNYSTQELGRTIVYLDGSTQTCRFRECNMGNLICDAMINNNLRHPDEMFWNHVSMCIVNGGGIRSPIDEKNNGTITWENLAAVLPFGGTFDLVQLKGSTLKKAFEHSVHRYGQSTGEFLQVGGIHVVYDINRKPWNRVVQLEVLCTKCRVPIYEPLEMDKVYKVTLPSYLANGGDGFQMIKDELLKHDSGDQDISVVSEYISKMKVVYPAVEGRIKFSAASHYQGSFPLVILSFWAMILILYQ
Kind of series: Inhibition of CD73 in C57BL/6 mouse retina incubated for 1 hr by microscopic analysis. Type of series: tissue-based. In short, it runs like this: as §1

In series [3] the target is T1, 5'-nucleotidase. Nature of the series: Inhibition of recombinant human C-terminal His-tagged CD73 (27 to 549 residues) expressed in Sf9 cells using [2,8-3H]-AMP as substrate incubated for 25 mins by scintillation counting method. Summed up:
(§2)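 Radiometric CD73 assay using [3H]AMP substrate. Enzyme sources: human and rat recombinant soluble CD73 from Sf9 insect cells, or membrane preparations of MDA-MB-231 cells with native CD73. After incubation, unreacted [3H]AMP precipitated with lanthanum chloride and removed by filtration. [3H]adenosine in filtrate quantified by liquid scintillation counting. Full concentration-inhibition curves; Ki from IC50 via Cheng–Prusoff. Means ± SEM of 3 separate experiments.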

A short description of series [4]: Metabolic stability in human liver microsomes assessed as intrinsic clearance measured for 60 mins. The format is ADME, Microsome. Conditions: read-out: CLH. In short, it runs like this: (§3)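 Stability of the probe tested by incubation with human liver microsomes. Intrinsic clearance expressed per mg microsomal protein; half-life derived from the clearance.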
A general note: Microsomes from liver hold many membrane-bound enzymes, among them those of drug oxidation.

The nature of series [5]: Selectivity index, ratio of Ki for rat C-terminal His-tagged CD73 expressed in Sf9 cells to Ki for recombinant human C-terminal His-tagged CD73 (27 to 549 residues) expressed in Sf9 cells. In short, it runs like this:
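Ki values were measured in a radiometric assay with [3H]AMP substrate against rat and human recombinant soluble CD73 expressed in Sf9 insect cells. Residual [3H]AMP was precipitated with lanthanum chloride and removed by filtration, and [3H]adenosine was quantified by liquid scintillation counting. Ki came from full-curve IC50 via Cheng–Prusoff, 3 separate experiments. The ratio is rat Ki over human Ki.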

Series [6] can be described thus: Metabolic stability in human liver microsomes assessed as half life measured for 60 mins. The format is ADME, Microsome. Summed up:
as §3

Series [7] concerns the target T1, 5'-nucleotidase. Nature of the series: Inhibition of CD73 in human MDA-MB-231 cells using [2,8-3H]-AMP as substrate incubated for 25 mins by scintillation counting method. Type of series: cell-based. Summed up: as §2
For series [8], the target named is T3, Ectonucleoside triphosphate diphosphohydrolase 8 (Homo sapiens) (UniProt Q5MY95).
T3 sequence (whole entry): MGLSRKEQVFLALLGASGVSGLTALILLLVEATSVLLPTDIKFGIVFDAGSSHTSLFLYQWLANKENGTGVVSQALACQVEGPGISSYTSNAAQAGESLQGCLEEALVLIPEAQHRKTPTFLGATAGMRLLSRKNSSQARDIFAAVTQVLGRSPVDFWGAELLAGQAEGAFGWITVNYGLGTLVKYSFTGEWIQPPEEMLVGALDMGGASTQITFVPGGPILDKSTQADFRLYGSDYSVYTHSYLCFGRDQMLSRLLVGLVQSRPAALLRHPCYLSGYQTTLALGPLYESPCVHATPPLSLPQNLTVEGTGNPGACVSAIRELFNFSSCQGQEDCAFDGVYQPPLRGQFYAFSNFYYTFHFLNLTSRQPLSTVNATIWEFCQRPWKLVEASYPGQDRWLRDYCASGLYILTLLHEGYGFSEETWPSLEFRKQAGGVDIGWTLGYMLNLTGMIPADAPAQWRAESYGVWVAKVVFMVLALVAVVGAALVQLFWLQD
Kind of series: Inhibition of human NTPDase 8 expressed in […] cells using ATP as substrate at 50 uM incubated for 5 mins followed by substrate addition and measured after 30 mins by capillary electrophoresis method. Type of series: cell-based.

The target in series [9] is T4, Ectonucleoside triphosphate diphosphohydrolase 1 (Homo sapiens) (UniProt P49961).
T4 sequence (whole entry): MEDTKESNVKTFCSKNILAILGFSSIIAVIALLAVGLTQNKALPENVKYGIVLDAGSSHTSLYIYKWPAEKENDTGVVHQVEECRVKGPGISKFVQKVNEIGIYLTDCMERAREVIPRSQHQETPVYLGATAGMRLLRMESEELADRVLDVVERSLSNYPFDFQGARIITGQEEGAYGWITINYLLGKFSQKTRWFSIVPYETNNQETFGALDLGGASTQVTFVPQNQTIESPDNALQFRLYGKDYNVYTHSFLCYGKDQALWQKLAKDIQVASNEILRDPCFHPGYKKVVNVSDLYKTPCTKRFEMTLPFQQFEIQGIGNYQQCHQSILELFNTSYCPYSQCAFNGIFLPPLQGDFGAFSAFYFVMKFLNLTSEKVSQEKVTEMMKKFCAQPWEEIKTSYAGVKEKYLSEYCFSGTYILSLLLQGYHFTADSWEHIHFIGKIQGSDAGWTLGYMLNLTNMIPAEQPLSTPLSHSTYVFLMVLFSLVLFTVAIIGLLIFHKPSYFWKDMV
Kind of series: Inhibition of human NTPDase 1 expressed in […] cells using ATP as substrate at 50 uM incubated for 5 mins followed by substrate addition and measured after 30 mins by capillary electrophoresis method. The format is cell-based.

For series [10], the target named is T5, 5'-nucleotidase (Rattus norvegicus, UniProt P21588).
T5 sequence (P21588 whole entry): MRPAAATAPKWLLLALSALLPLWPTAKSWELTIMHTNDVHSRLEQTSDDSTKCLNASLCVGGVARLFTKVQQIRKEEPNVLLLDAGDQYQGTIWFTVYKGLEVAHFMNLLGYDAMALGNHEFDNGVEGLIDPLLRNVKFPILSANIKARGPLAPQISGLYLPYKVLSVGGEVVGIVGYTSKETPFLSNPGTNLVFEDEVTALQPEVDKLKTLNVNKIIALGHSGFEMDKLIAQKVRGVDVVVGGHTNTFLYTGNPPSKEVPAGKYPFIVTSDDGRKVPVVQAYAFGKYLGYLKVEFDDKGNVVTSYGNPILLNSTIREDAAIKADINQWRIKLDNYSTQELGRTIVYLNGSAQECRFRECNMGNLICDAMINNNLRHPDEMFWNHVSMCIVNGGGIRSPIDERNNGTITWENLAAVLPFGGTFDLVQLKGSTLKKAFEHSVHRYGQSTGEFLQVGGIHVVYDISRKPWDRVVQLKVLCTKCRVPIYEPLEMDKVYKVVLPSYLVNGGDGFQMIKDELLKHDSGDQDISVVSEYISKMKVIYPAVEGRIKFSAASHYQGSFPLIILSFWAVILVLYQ
Kind of series: Inhibition of recombinant rat CD73 expressed in Sf9 cells using [2,8-3H]-AMP as substrate incubated for 25 mins by scintillation counting method. Summed up:
as §2

In series [11] the target is T6, Ectonucleoside triphosphate diphosphohydrolase 3 (Homo sapiens) (UniProt O75355).
T6 sequence (whole entry): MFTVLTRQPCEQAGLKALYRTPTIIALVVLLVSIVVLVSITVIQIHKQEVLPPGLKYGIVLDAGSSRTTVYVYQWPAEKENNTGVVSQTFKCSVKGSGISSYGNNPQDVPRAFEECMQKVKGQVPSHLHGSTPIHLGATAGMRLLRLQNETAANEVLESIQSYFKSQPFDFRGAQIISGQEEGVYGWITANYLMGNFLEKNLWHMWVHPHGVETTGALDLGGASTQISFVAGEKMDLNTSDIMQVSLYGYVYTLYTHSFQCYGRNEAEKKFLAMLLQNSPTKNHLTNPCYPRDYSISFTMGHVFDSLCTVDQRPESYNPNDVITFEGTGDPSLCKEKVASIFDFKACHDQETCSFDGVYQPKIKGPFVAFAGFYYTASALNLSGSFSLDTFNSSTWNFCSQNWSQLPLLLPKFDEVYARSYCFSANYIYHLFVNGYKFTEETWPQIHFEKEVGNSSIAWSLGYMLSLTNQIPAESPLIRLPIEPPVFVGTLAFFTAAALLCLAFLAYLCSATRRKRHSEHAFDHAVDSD
Nature of the series: Inhibition of human NTPDase 3 expressed in […] cells using ATP as substrate at 50 uM incubated for 5 mins followed by substrate addition and measured after 30 mins by capillary electrophoresis method. The format is cell-based.

Series [12] has as its target T7, Ectonucleoside triphosphate diphosphohydrolase 2 (Homo sapiens) (UniProt Q9Y5L3).
T7 sequence (whole entry): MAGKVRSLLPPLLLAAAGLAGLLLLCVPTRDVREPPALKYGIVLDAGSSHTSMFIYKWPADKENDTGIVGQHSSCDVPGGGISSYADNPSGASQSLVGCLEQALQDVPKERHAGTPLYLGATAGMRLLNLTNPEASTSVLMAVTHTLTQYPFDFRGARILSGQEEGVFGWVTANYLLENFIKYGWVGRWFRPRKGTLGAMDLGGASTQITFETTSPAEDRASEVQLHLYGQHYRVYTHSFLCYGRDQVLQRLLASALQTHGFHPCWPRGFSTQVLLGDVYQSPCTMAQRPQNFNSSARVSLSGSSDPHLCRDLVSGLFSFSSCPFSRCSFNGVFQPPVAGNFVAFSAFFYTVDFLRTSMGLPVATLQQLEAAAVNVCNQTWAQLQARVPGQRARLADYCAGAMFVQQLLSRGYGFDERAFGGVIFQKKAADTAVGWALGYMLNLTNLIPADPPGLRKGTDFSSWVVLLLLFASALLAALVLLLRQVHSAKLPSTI
Kind of series: Inhibition of human NTPDase 2 expressed in […] cells using ATP as substrate at 50 uM incubated for 5 mins followed by substrate addition and measured after 30 mins by capillary electrophoresis method. The format is cell-based.

For series [13], the target named is P2Y purinoceptor 12 (Homo sapiens) (UniProt Q9H244). Nature of the series: Effect on human P2Y12 expressed in […] cells assessed as beta arrestin recruitment at 10 uM by beta-arrestin assay. Type of series: functional, cell-based. Conditions: CHO-K1.

These results are taken from ChEMBL document CHEMBL4725476, “Fluorescent Probes for Ecto-5'-nucleotidase (CD73)” (ACS Med Chem Lett, 2020).

What is called Ki is a dissociation constant, usually derived from enzyme kinetics or from competition with a known ligand. In general, half-life refers to the time in which the quantity being followed falls by half.

Calls of active or inactive are those of the source. The rule behind the calls is not given here.

T1 sequence (P21589 whole entry): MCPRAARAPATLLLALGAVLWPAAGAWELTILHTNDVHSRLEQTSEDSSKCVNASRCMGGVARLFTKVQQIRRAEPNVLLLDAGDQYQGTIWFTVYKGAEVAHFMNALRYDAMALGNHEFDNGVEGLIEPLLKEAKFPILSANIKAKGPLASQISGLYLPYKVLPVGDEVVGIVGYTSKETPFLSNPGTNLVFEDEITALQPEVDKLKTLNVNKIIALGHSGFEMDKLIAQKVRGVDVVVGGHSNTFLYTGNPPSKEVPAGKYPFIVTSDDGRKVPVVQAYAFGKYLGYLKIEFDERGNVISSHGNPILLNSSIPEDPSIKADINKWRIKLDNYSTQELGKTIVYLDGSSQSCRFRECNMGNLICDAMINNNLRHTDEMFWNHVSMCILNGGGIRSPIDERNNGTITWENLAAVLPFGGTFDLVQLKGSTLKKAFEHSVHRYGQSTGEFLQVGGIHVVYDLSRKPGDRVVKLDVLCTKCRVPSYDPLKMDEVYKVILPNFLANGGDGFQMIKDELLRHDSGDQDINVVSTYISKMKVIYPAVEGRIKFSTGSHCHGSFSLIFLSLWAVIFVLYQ
Chain of P2Y purinoceptor 12 (Homo sapiens) (Q9H244 whole entry): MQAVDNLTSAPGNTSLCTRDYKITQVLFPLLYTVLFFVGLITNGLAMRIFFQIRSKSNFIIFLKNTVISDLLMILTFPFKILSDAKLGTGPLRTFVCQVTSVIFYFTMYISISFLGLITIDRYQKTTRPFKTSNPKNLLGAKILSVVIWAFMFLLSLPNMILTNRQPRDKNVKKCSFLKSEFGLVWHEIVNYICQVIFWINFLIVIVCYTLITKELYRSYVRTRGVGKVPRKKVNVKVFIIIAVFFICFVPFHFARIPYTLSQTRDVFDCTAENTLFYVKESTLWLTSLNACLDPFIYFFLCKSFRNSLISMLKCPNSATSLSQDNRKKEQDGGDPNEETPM

As to `O=C(NCCOCCOCCNC(=O)c1ccc2c(c1)C1(OC2=O)c2ccc(O)cc2Oc2cc(O)ccc21)c1ccc(CNc2ncnc3c2ncn3[C@@H]2O[C@H](COP(=O)(O)CP(=O)(O)O)[C@@H](O)[C@H]2O)cc1`, the inhibition entry (on 5'-nucleotidase [1]; in series [2]) was “Active” throughout. In addition, the Activity entry with MDA-MB-231, in the series on A549 and in the series on Retina was “Non-Toxic” throughout. In addition, the inhibitory constant (Ki) at 5'-nucleotidase [3] is 12.6 nM.
On to `O=C(NCCCCCCNC(=O)c1ccc2c(c1)C1(OC2=O)c2ccc(O)cc2Oc2cc(O)ccc21)c1ccc(CNc2ncnc3c2ncn3[C@@H]2O[C@H](COP(=O)(O)CP(=O)(O)O)[C@@H](O)[C@H]2O)cc1`, for which the inhibition result (at 5'-nucleotidase [1]; in [2]) was “Active” each time. In addition, the microsomal CLint in series [4] is 12 µL/min/mg. The Activity entry in the series on MDA-MB-231, with A549 and in the series on Retina was “Non-Toxic” each time. In addition, the Ratio Ki in [5] was found to be 8. For the same molecule, in series [6], the half-life is 1.93 h. The figures for the inhibition constant Ki on 5'-nucleotidase [7], on 5'-nucleotidase [10] and at 5'-nucleotidase [3] were 4.59 nM, 26 nM and 2.98 nM, respectively. Also, the inhibition entry in series [8], in series [9], in series [11] and in [12] was “inactive” in each case. Moreover, in series [13], the outcome was inactive.
